Measurements from PMC9773939 (ACS Omega, 2022).
Like-named read-outs stand apart in the source and are kept apart here. Marks after values point to notes of the source that are not given here. Values belong to the compound of their own block, whether it stands above or below them.

Legend:
[1] = system: promastigotes of L. braziliensis; experiment: In vitro growth inhibition of L. braziliensis promastigotes; assay type: cell-based, Leishmania (V) braziliensis (MHOM/BR/75/M2903); conditions: Leishmania braziliensis, read-out: promastigote, IC50 L. braziliensis
[2] = system: promastigotes of L. infantum; experiment: In vitro growth inhibition of L. infantum promastigotes; assay type: cell-based, Leishmania infantum (MHOM MA67I7MAP263); conditions: for IC50: read-out: promastigote, IC50 L. infantum
Outline: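 L. infantum MHOM MA67I7MAP263 promastigotes at 2 × 10^6 parasites/mL were exposed to 0.5–25 μM test compound for 72 h at 25 °C. Dilutions came from a 3000 μM DMSO stock, with final DMSO ≤1%. MTT (0.4 mg/mL) was added for 4 h at 37 °C, formazan was dissolved in DMSO and read at 570 nm. Inhibition was calculated against untreated controls. At least three experiments, mean ± SD.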

[3] = system: epimastigotes of T. cruzi; experiment: In vitro anti-T. cruzi evaluation on epimastigotes; assay type: cell-based, T. cruzi (CL Brener clone); conditions: for IC50: 120 h, read-out: epimastigote, IC50 T. cruzi; for S.I.T.cruzi (selectivity index), column epimastigote, IC50 (μM) T. cruzi (S.I.T.cruzi): CC50 (J774.1A) / IC50 of epimastigotes (T. cruzi)
Outline: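 Turbidity (A595) was read at day 0 and day 5. PGI was calculated relative to untreated controls, with single-point PGI at 25 μM. IC50 is the concentration […]. At least three experiments.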

[4] = system: Salmonella typhimurium TA 98 strain; experiment: Mutagenicity Ames test; assay type: cell-based
[5] = Cytotoxicity on primary peritoneal macrophages; assay type: cell-based, mouse; conditions: mouse, primary peritoneal macrophages, peritoneal macrophage, CC50, 48 h, MTT
Outline: (§1)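 Peritoneal or J774.1A macrophages were grown in DMEM with 10% heat-inactivated FBS, L-glutamine and penicillin/streptomycin. Cells were seeded at 5 × 10^4 cells/well for 24 h at 37 °C, 5% CO2, then given test compound at 10–100 μM (from 25,000 μM DMSO stock) for 48 h. MTT (0.4 mg/mL, 4 h, 37 °C) was dissolved in DMSO and read at 570 nm. Cytotoxicity was expressed relative to negative controls. At least three experiments.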

[6] = Cytotoxicity on J774.1A macrophages; assay type: cell-based; conditions: mouse, J774.1A macrophages, J774.1A macrophage, CC50, 48 h, MTT
Outline: as §1

[7] = system: amastigotes of L. braziliensis; experiment: Ex vivo antiamastigote activity of L. braziliensis; assay type: cell-based, L. braziliensis (MHOM/BZ/82/M2903); conditions: for IC50: Leishmania braziliensis, 48 h, read-out: amastigote, IC50 L. braziliensis; for S.I.Leishmania (selectivity index): CC50 (peritoneal macrophage) / IC50 (amastigotes of L. braziliensis)
Outline: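 L. braziliensis MHOM/BZ/82/M2903 amastigotes were taken from footpad lesions of infected BALB/c mice. Macrophages were removed by brief centrifugation (3000 rpm, 2–3 min). Amastigotes were kept at 37 °C, pH 5.5, in supplemented M199 with 10% FCS. At 2 × 10^6/mL they were exposed to 1.0–50.0 μM test compound (controls 1% DMSO). At 48 h parasites were counted in a Neubauer chamber against untreated controls. S.I. = peritoneal macrophage CC50 / amastigote IC50.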

[8] = system: epimastigotes of T. cruzi; experiment: Antifolate activity: IC50 on T. cruzi epimastigotes with and without folic acid; assay type: cell-based; conditions: presence vs absence of D,L-folic acid
Outline: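 T. cruzi epimastigotes were treated with test compound with or without D,L-folic acid, following the epimastigote turbidimetric viability protocol (120 h, 25 °C, A595). IC50 was determined in each condition and compared.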

[9] = system: promastigotes of L. infantum; assay type: cell-based; conditions: presence vs absence of D,L-folic acid
Outline: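 L. infantum promastigotes were treated with test compound with or without D,L-folic acid, following the promastigote MTT viability protocol (72 h, 25 °C, formazan read at 570 nm). IC50 was determined in each condition and compared.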

[10] = system: promastigotes of L. infantum; experiment: Effect of metal cations on IC50 on L. infantum promastigotes; assay type: cell-based; conditions: Leishmania parasites, metal cation at 1 μM
Outline: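 L. infantum promastigotes were treated with test compound alone or with a metal cation (Fe3+, Cu2+ or Zn2+) at 1 μM, following the promastigote MTT viability protocol. IC50 was determined with and without the cation and compared.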

[11] = system: L. infantum promastigotes; experiment: Nitrite concentration by Griess test, L. infantum promastigote culture; assay type: cell-based; conditions: 5 days, 25, 50 and 100 μM
Outline: (§2)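 L. infantum promastigote or T. cruzi epimastigote cultures (5 × 10^6 parasites/well) were incubated 5 days with test compound at 25, 50 and 100 μM, with untreated wells as controls. Supernatants were mixed with 1% sulfanilamide in 50% acetic acid, then after 15 min with 1% N-naphthylethylenediamine in 50% acetic acid, and read at 540 nm. Nitrite (μM) was taken from a sodium nitrite standard curve (detection limit 1.56 μM). Run in triplicate.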

T. cruzi epimastigotes = experiment: Nitrite concentration by Griess test, T. cruzi epimastigote culture; assay type: cell-based; conditions: 5 days, 25, 50 and 100 μM
Outline: as §2

[12] = Oxidative decomposition followed by NMR; assay type: physicochemical; conditions: 2 weeks of incubation with H2O2
[13] = Solubility, qualitative remarks; assay type: physicochemical; conditions: qualitative remark
[14] = system: epimastigotes of T. cruzi; conditions: cited from earlier work
J774.1A macrophages [15] = conditions: read-out: J774.1A macrophage, CC50; cited from earlier work
peritoneal macrophages = experiment: Cytotoxicity on primary peritoneal macrophages; assay type: cell-based, mouse; conditions: read-out: peritoneal macrophage, CC50; 48 h, MTT
Outline: as §1

J774.1A macrophages [16] = experiment: Cytotoxicity on J774.1A macrophages; assay type: cell-based; conditions: read-out: J774.1A macrophage, CC50; 48 h, MTT
Outline: as §1

Structure (SMILES): COc1cccc(-c2nc3ccccc3/c(=N/N)[nH]2)c1 [3h, (Z)-1-(2-(3-Methoxyphenyl)quinazolin-4(3H)-ylidene)hydrazine]
IC50 [1]: 12.2 ± 0.76 µM | IC50 ([2]; Leishmania infantum, 72 h): > 25 µM | inhibition at 25 µM ([2]; Leishmania infantum, read-out: promastigote, PGI (percentage growth inhibition) L. infantum): 47.2% | promastigote, IC50 L. infantum ([2]; promastigotes, 72 h, MTT): inactive | IC50 ([3]; Trypanosoma cruzi): > 25 µM | inhibition at 25 µM ([3]; Trypanosoma cruzi, read-out: epimastigote, PGI (percentage growth inhibition) T. cruzi, determined at 25 μM): 10.1%

Structure (SMILES): Nc1ccc([N+](=O)[O-])cc1N [NPD, 4-nitro-o-phenylenediamine, reference compound]
revertants number ([4]; dose 20.0 μg/plate): 394.0 ± 10

Structure (SMILES): CCCCCCCCCCCCCCCCOP(=O)([O-])OCC[N+](C)(C)C [miltefosine, reference compound]
IC50 [1]: 8.78 ± 0.41 µM | IC50 ([2]; Leishmania infantum, 72 h): 10.6 ± 0.46 µM | CC50 at 48 h [5]: 67.8 ± 3.11 µM | CC50 at 48 h [6]: 72.3 ± 3.45 µM | S.I.Leishmania (selectivity index) [7]: 3.2 | IC50 [7]: 21.2 ± 1.13 µM | change of IC50 on addition of folic acid (FA) [9]: not affected

Structure (SMILES): CC1CS(=O)(=O)CCN1/N=C/c1ccc([N+](=O)[O-])o1 (centres unmarked) [nifurtimox]
change of IC50 on addition of folic acid (FA) [8]: not affected | S.I.T.cruzi (selectivity index) ([14]; CC50 (J774.1A) / IC50 of epimastigotes (T. cruzi)): 36 ^c | IC50 ([14]; read-out: epimastigote, IC50 T. cruzi, anti-Chagasic reference): 7.7 ± 0.5 µM | CC50 (J774.1A macrophages [15]): 280 ± 4 µM

Structure (SMILES): O=c1[nH]c(-c2ccc(Cl)cc2)nc2ccccc12 [2-(4-chlorophenyl)quinazolin-4(3H)-one, reference compound]
nitrite ion production (Griess test) [11]: No production was detected | nitrite ion production (Griess test) (T. cruzi epimastigotes): No production was detected

Further lines, with some results ahead:

IC50 [7]: 8.96 ± 0.53 µM | change of IC50 on addition of folic acid (FA) [8]: Increasing IC50 values by about twofold | change of IC50 on addition of folic acid (FA) [9]: modest increase in IC50 | change of IC50 in the presence of Cu2+ [10]: increase in IC50 values | solubility in culture [13]: appreciable solubility
Structure (SMILES): NNc1nc(-c2ccc(Cl)cc2)nc2ccccc12 [3c, (Z)-1-(2-(4-chlorophenyl)quinazolin-4(3H)-ylidene)hydrazine]
IC50 [1]: 5.12 ± 0.32 µM | IC50 ([2]; Leishmania infantum, 72 h): 1.56 ± 0.09 µM | S.I.T.cruzi (selectivity index), column epimastigote, IC50 (μM) T. cruzi (S.I.T.cruzi) [3]: 9.1 | IC50 ([3]; Trypanosoma cruzi): 11.5 ± 0.49 µM | CC50 at 48 h [5]: 89.9 ± 3.77 µM | CC50 at 48 h [6]: 105 ± 5.66 µM | revertants number ([4]; dose 27.9 μg/plate): 8.0 ± 2.0 | revertants number ([4]; dose 37.2 μg/plate): 4.5 ± 2.0 | revertants number ([4]; dose 55.8 μg/plate): 5.0 ± 0.5 | revertants number ([4]; dose 111.7 μg/plate): 8.0 ± 1.0 | revertants number ([4]; dose 335.0 μg/plate): 9.5 ± 0.5 | nitrite ion production (Griess test) [11]: appreciable amount of nitrite ion in sub-micromolar ranges | nitrite ion production (Griess test) (T. cruzi epimastigotes): appreciable amount of nitrite ion in sub-micromolar ranges | decomposition under oxidative conditions [12]: decomposed in at least three additional products

IC50 [7]: 8.26 ± 0.45 µM
Structure (SMILES): NNc1nc(-c2ccccc2)nc2ccccc12 [3a, (Z)-1-(2-phenylquinazolin-4(3H)-ylidene)hydrazine]
IC50 [1]: 4.53 ± 0.23 µM | IC50 ([2]; Leishmania infantum, 72 h): 12.7 ± 0.74 µM | S.I.T.cruzi (selectivity index), column epimastigote, IC50 (μM) T. cruzi (S.I.T.cruzi) [3]: <3.6 | IC50 ([3]; Trypanosoma cruzi): > 25 µM | CC50 (peritoneal macrophages): 61 ± 2.34 µM | CC50 (J774.1A macrophages [16]): 90.2 ± 4.32 µM | S.I.Leishmania (selectivity index) [7]: 7.4
